Experimental findings from ChEMBL document CHEMBL2203205 (Eur J Med Chem, 2012) are described below.

pIC50: −log10 of the molar value.

Series [1] in a line: Half life in Sprague-Dawley rat at 10 mg/kg, po. In kind it is ADME, organism-based. To be noted: in vivo. Set-up: dose 10 mg/kg, route oral. In outline:
(§1)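 Male Sprague-Dawley rats dosed intravenously (3 mg/kg) and orally (10 mg/kg). PK parameters came from non-compartmental analysis of plasma concentration vs time curves.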

The target of series [2] is T1, Alpha-1B adrenergic receptor (Homo sapiens, UniProt P35368).
T1 sequence (P35368 whole entry): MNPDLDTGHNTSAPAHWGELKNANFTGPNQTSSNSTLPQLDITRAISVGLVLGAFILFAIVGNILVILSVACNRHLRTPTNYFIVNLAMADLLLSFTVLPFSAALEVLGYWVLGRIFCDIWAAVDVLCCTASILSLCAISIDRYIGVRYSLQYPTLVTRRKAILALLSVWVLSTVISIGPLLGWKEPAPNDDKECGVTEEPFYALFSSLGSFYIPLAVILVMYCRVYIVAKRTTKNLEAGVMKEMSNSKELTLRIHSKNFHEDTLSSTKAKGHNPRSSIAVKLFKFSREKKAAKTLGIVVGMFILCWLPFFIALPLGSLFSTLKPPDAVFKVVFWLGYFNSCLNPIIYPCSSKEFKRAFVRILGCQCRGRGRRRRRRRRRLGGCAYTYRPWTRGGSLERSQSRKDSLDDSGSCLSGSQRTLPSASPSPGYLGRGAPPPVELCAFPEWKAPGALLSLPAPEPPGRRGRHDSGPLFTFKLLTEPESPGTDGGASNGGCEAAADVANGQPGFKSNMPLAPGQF
Briefly: Inhibition of alpha1B adrenergic receptor. In a few lines:
(§2)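 Radioligand competition binding, run first as a single-concentration broad screen at […], then as concentration-response for follow-up targets, with the reference compound tested in parallel. Specific binding is total minus binding in excess unlabelled ligand, expressed as % of control specific binding. IC50 and Hill coefficient come from non-linear Hill-equation regression of competition curves built from mean replicate values.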

Series [3] concerns the target T2, Alpha-2A adrenergic receptor (Homo sapiens, UniProt P08913).
T2 sequence (P08913 whole entry): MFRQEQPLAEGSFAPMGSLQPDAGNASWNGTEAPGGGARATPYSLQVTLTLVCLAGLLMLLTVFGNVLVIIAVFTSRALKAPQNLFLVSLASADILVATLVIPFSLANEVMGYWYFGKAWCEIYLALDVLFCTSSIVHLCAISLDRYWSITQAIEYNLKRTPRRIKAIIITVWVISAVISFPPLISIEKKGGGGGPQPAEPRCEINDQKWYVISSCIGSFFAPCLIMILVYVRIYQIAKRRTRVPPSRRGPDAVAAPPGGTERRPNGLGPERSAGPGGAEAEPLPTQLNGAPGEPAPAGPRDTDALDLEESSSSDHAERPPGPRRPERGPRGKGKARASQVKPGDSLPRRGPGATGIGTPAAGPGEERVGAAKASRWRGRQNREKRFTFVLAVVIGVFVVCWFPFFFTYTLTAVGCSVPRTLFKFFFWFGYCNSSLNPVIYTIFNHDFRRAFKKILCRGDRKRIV
In words: Inhibition of alpha2A adrenergic receptor. In a few lines: as §2

Series [4] has as its target T3, Alpha-2C adrenergic receptor (Homo sapiens, UniProt P18825).
T3 sequence (P18825 whole entry): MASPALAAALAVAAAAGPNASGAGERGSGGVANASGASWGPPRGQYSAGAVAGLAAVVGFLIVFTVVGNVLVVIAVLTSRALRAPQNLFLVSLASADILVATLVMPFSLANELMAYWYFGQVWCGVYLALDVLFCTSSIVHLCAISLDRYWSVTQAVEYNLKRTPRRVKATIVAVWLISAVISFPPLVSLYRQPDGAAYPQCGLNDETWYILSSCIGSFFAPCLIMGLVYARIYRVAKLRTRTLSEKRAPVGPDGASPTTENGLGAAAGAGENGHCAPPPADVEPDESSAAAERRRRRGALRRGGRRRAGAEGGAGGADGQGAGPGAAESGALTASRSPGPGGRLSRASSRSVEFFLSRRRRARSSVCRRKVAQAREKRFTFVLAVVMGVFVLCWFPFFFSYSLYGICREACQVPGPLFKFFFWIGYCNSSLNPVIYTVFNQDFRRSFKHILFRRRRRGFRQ
Briefly: Inhibition of alpha2C adrenergic receptor. In a few lines: as §2

Series [5] addresses T4, Muscarinic acetylcholine receptor M2 (Homo sapiens, UniProt P08172).
T4 sequence (P08172 whole entry): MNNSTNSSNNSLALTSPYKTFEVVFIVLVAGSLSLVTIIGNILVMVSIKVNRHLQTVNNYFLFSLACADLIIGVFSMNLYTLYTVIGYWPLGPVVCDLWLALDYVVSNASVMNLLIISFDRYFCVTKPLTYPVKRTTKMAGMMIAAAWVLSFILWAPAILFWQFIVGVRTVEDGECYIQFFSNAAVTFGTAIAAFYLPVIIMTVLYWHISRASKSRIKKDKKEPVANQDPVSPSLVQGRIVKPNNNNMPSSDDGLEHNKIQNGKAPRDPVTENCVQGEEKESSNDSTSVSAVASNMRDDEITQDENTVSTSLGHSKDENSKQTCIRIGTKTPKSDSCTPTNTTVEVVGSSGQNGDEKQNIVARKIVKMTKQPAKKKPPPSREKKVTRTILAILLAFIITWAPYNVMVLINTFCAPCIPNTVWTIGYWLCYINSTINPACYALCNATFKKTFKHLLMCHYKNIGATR
In words: Inhibition of muscarinic M2 receptor. In outline: as §2

A short description of series [6]: Cmax in Sprague-Dawley rat at 10 mg/kg, po. It counts as ADME, organism-based. Set-up: dose 10 mg/kg, route oral. To be noted: in vivo. In a few lines: as §1
Series [7] is described as follows: Clearance in Sprague-Dawley rat at 3 mg/kg, iv. In kind it is ADME, organism-based. To be noted: in vivo. Set-up: dose 3 mg/kg, route intravenous. In a few lines:
as §1

Series [8] has as its target T5, Voltage-gated inwardly rectifying potassium channel KCNH2 (Homo sapiens, UniProt Q12809). In words: Displacement of [3H]astemizole from human recombinant ERG expressed in HEK293 cells. In kind it is cell-based. In a few lines: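 Binding was run in human recombinant HEK-293 cells with [3H]astemizole at 2 nM, incubated 75 min at 22 °C, with astemizole as reference. Nonspecific binding was taken with excess unlabelled ligand. Results were given as percent inhibition of control specific binding.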
In general terms: Loss of bound radioactivity is the signal in a displacement assay; it reports binding, not function.

Series [9] concerns the target T5, Voltage-gated inwardly rectifying potassium channel KCNH2. Briefly: Inhibition of human recombinant ERG expressed in HEK293 cells up to 100 uM after 5 to 10 mins by conventional whole-cell patch clamp assay. It counts as cell-based. In a few lines: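 Conventional whole-cell patch clamp on HEK-293 cells stably expressing hERG, cultured 1–7 days in DMEM/GlutaMax-1 + 10% FBS on collagen-coated dishes. Holding potential was −80 mV. Compound was superfused 5–10 min per concentration at rt (22–24 °C). Tail current amplitude was measured before and after superfusion. IC50 came from a logistic fit of the concentration-response.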

T5 sequence (Q12809 whole entry): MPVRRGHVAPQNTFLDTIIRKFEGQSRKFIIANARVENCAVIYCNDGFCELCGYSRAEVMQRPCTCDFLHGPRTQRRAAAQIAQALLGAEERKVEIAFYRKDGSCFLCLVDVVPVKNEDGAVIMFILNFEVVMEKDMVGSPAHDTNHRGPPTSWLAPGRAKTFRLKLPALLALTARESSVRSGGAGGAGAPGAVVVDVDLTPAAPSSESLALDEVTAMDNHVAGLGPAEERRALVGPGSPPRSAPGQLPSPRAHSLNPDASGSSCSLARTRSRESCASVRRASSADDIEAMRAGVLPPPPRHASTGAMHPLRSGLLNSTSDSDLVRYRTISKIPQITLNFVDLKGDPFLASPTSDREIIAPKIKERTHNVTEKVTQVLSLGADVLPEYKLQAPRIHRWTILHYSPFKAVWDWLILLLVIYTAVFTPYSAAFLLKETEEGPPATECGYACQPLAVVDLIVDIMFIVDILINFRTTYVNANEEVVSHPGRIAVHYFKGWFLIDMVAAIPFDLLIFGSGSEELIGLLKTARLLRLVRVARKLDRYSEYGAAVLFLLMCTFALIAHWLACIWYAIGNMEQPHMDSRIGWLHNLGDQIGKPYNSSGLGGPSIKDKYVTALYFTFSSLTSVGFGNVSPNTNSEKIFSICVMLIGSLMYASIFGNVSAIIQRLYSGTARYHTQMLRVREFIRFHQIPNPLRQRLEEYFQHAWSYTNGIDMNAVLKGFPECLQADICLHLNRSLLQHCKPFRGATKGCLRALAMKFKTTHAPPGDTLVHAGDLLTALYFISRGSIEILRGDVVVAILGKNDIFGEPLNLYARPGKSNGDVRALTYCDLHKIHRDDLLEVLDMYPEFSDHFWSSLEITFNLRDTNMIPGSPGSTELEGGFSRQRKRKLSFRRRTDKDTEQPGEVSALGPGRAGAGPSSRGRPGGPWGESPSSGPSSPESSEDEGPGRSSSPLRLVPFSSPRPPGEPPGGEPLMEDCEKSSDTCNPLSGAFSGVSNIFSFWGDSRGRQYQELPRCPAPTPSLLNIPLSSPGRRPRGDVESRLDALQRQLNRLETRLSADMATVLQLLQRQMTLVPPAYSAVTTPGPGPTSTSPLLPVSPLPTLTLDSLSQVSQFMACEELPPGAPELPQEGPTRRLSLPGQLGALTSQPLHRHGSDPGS

In turn, `N=C(Nc1ccc2c(c1)CCN2C1CCNCC1)c1cccs1` gave a half-life in series [1] of 12 h. The pIC50 in series [2] is 5.74; in series [3], 4.62; in [4], 4.96; in series [5], 5.44; in series [8], 3.80. This compound had a Cmax in [6] of 101 ng/mL. This compound also registered a clearance in series [7] of 420 mL/min/kg. Further, the “inhibition (INH)” value in series [9] was “Not Active”.

Broadly, the half-life is the time in which the quantity being followed falls by half. Usually pIC50 stands for the negative decadic logarithm of the IC50, by convention in mol/L. By Cmax is commonly meant the peak of the concentration-time curve. The term clearance denotes the rate of elimination divided by the concentration. High values mean efficient removal, low ones inefficient removal.
